Data from ChEMBL document CHEMBL5150070, “Tricyclic SpiroLactams Kill Mycobacteria In Vitro and In Vivo by Inhibiting Type II NADH Dehydrogenases” (J Med Chem, 2022).
pIC50: −log10 of the molar value. ≈ marks a conversion by molar mass, not a printed value.

Key:
[1] = system: Mycobacterium tuberculosis; assay: Bactericidal activity against Non-replicating Mycobacterium tuberculosis ss18b-lux assessed as decrease in colony forming unit measured at 1 uM after 1 weeks; format: functional
Summary of the method: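 Streptomycin-dependent 18b-lux starved of streptomycin for 14 days (OD600 reset to 0.2 on days 7 and 13) to become non-replicating. Diluted to OD600 0.15 on dispensed compound and held at 37°C. On day 7, active wells plated on 7H11-OADC with 50 µg/mL streptomycin and incubated up to 8 weeks for cfu.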

[2] = system: Mycobacterium tuberculosis; assay: Bactericidal activity against Non-replicating Mycobacterium tuberculosis ss18b-lux model assessed as decrease in luminescence at 10 to 10000 nM; format: functional, organism-based; conditions: dose 10-10000 nM, TDE = time-dependent effect
Summary of the method: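 Non-replicating streptomycin-starved 18b-lux (14-day starvation) diluted to OD600 0.15 in white 96-well plates with compound and incubated at 37°C. Luminescence read on days 1, 2, 5 and 7 and expressed relative to no-antibiotic controls (n ≥ 3).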

[3] = system: Mycobacterium tuberculosis; assay: Antimycobacterial activity against Mycobacterium tuberculosis H37Rv infected in human A-THP1 macrophages assessed as viability of infected macrophages incubated for 96 hrs by fluorescence microplate assay; format: functional, organism-based
Summary of the method: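 THP-1 cells differentiated with 50 ng/mL PMA for 72 h, infected with log-phase H37Rv (MOI 10, 2 h), and extracellular bacteria killed with 50 µg/mL amikacin for 1 h. Cells detached and seeded at 5×10⁵/mL in RPMI-10% FBS with PMA onto pre-dispensed compound, 96 h at 37°C, 5% CO₂. Macrophage viability by 0.05% resazurin fluorescence.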

[4] = system: Mycobacterium tuberculosis; assay: Antibiotic activity against Mycobacterium tuberculosis H37Rv assessed as reduction in bacterial cell growth by measuring resazurin reduction incubated for 6 days by fluorescence microplate based assay; format: functional; conditions: 144 h, time 6 day
[5] = Aqueous solubility of compound in pH 7.4 […]; format: physicochemical; conditions: buffer
Summary of the method: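 A 10 mM DMSO stock was diluted 50-fold into PBS pH 7.4 or methanol and shaken gently for 24 h at room temperature. Samples were centrifuged, filtered (0.45 µm), diluted 50-fold in MeOH and analysed by LC-MS/MS. Solubility = (AUC PBS/AUC MeOH)×200. Run in triplicate.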

Mycobacterium marinum = assay: Antibiotic activity against Mycobacterium marinum M strain assessed as reduction in bacterial cell growth by measuring resazurin reduction incubated for 6 days by fluorescence microplate based assay; format: functional; conditions: 144 h, time 6 day
Staphylococcus aureus = assay: Antibiotic activity against Staphylococcus aureus SH1000 assessed as reduction in bacterial cell growth by measuring resazurin reduction incubated for 6 days by fluorescence microplate based assay; format: functional; conditions: SH1000, 144 h, time 6 day
Summary of the method: (§1)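 E. coli BW25113, E. coli ΔtolC and S. aureus SH1000 were cultured and tested in cation-adjusted Mueller Hinton II broth. Viability was read by adding resazurin and measuring resorufin fluorescence at Ex 530 nm / Em 590 nm.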

Acinetobacter baumannii = assay: Antibiotic activity against Acinetobacter baumannii LMG-17978 assessed as reduction in bacterial cell growth by measuring resazurin reduction incubated for 6 days by fluorescence microplate based assay; format: functional; conditions: LMG-17978, 144 h, time 6 day
Mycobacterium avium = assay: Antibiotic activity against Mycobacterium avium TMC 724, ATCC-25291 assessed as reduction in bacterial cell growth by measuring resazurin reduction incubated for 6 days by fluorescence microplate based assay; format: functional; conditions: TMC 724, ATCC-25291, 144 h, time 6 day
[6] = system: Mycolicibacterium smegmatis; assay: Antibiotic activity against Mycobacterium smegmatis mc2155 assessed as reduction in bacterial cell growth by measuring resazurin reduction incubated for 6 days by fluorescence microplate based assay; format: functional; conditions: mc2155, 144 h, time 6 day
[7] = system: Mycobacteroides abscessus; assay: Antibiotic activity against Mycobacterium abscessus CIP104536, Smooth variant assessed as reduction in bacterial cell growth by measuring resazurin reduction incubated for 6 days by fluorescence microplate based assay; format: functional; conditions: 144 h, time 6 day
Pseudomonas aeruginosa = assay: Antibiotic activity against Pseudomonas aeruginosa POA1 assessed as reduction in bacterial cell growth by measuring resazurin reduction incubated for 6 days by fluorescence microplate based assay; format: functional; conditions: POA1, 144 h, time 6 day
Bacillus subtilis = assay: Antibiotic activity against Bacillus subtilis ATCC6633 assessed as reduction in bacterial cell growth by measuring resazurin reduction incubated for 6 days by fluorescence microplate based assay; format: functional; conditions: ATCC6633, 144 h, time 6 day
[8] = Octanol/PBS partition coefficient, logD of compound at pH 7.4 measured after 2 hrs by shake flask method; format: physicochemical; conditions: octanol/water, pH 7.4, 2 h
Summary of the method: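 A 10 mM DMSO stock was diluted 50-fold into 1:1 octanol:PBS pH 7.4 and shaken gently for 2 h at room temperature. Each phase was diluted 50-fold in MeOH and quantified by LC-MS/MS. LogD = log of the octanol/PBS concentration ratio from mass signals. Run in triplicate.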

[9] = system: Mycobacteroides abscessus; assay: Antibiotic activity against Mycobacterium abscessus CIP104536, Rough variant assessed as reduction in bacterial cell growth by measuring resazurin reduction incubated for 6 days by fluorescence microplate based assay; format: functional; conditions: 144 h, time 6 day
Klebsiella pneumoniae = assay: Antibiotic activity against Klebsiella pneumoniae LMG 2095 assessed as reduction in bacterial cell growth by measuring resazurin reduction incubated for 6 days by fluorescence microplate based assay; format: functional; conditions: LMG 2095, 144 h, time 6 day
[10] = target: T1, Type II NADH:quinone oxidoreductase NdhA (Mycobacterium tuberculosis, UniProt P95200); assay: Inhibition of Mycobacterium smegmatis MC2 155 recombinant ndhA assessed as rate of NADH oxidation in the presence of an electron acceptor menadione; design: species or system Mycolicibacterium smegmatis
T1 sequence (P95200 whole entry): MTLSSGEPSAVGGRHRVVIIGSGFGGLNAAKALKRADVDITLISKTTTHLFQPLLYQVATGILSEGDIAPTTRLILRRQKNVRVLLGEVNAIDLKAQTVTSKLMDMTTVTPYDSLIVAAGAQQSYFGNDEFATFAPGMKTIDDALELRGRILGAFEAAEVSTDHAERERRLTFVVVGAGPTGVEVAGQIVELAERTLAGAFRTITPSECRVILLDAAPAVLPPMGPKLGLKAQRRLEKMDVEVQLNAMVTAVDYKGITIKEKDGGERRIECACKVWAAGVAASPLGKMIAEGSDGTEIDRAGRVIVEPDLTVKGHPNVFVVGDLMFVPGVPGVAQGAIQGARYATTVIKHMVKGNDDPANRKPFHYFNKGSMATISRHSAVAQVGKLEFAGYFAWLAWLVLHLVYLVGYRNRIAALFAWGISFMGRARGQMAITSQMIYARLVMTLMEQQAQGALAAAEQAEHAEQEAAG

Escherichia coli = assay: Antibiotic activity against Escherichia coli deltatolC BW25113 deltatolC assessed as reduction in bacterial cell growth by measuring resazurin reduction incubated for 6 days by fluorescence microplate based assay; format: functional; conditions: 144 h, time 6 day; summary of the method: as §1
[11] = system: Mycobacterium tuberculosis; assay: Antimycobacterial activity against Mycobacterium tuberculosis H37Rv assessed as reduction in bacterial cell growth by measuring resazurin reduction incubated for 6 days by fluorescence microplate based assay; format: functional; conditions: time 6 day
[12] = target: Type II NADH:quinone oxidoreductase Ndh (Mycobacterium tuberculosis, UniProt P95160); assay: Inhibition of Mycobacterium tuberculosis recombinant type II NADH dehydrogenase ndh expressed in Escherichia coli assessed as rate of NADH oxidation in the presence of an electron acceptor menadione
Summary of the method: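 Purified N-terminal MBP-tagged Mtb Ndh (Rv1854c) expressed in E. coli, 70 nM, with 500 µM NADH in 50 mM HEPES pH 7.1 (K₂HPO₄). Compound pre-incubated 15 min at 25°C, reaction started with 100 µM menadione. NADH oxidation followed at 340 nm every 60 s. Rate taken from linear slope; IC50 is the mean ± SD of at least 3 independent experiments.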

Chain of Type II NADH:quinone oxidoreductase Ndh (P95160 whole entry): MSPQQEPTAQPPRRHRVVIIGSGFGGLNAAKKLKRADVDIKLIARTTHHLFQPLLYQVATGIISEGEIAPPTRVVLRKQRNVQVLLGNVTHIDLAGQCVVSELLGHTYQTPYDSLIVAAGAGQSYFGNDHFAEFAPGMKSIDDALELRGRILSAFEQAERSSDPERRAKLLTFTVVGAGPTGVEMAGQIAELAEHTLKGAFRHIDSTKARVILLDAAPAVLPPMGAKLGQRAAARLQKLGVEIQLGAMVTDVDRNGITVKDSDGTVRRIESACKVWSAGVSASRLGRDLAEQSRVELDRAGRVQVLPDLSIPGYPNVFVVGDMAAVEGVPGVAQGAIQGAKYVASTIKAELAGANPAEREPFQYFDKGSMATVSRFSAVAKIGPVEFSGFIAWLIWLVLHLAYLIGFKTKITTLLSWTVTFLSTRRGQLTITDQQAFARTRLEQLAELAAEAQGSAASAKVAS

For COc1nc2ccc(Br)cc2cc1[C@@H](c1ccccc1)[C@@](O)(CCN(C)C)c1cccc2ccccc12 [BEDAQUILINE], the Activity [1] was 1 log10CFU, the Activity [2] was “Tde” and the pIC50 [3] was 7.47.
Compound CC(C)[C@H]1CO[C@]23CCN(Cc4ccccc4)C[C@H]2CCC(=O)N13 has an MIC [4] of 3.2 µM (≈ 1.05 µg/mL), a solubility [5] of 178 µM (≈ 58.5 µg/mL) and an MIC (Mycobacterium marinum) of 6.3 µM (≈ 2.07 µg/mL). It also gave an MIC (Staphylococcus aureus) greater than 100 µM, an MIC (Acinetobacter baumannii) greater than 100 µM and an MIC (Mycobacterium avium) of 13.1 µM (≈ 4.3 µg/mL). For the same compound, the MIC [6] was 29.2 µM (≈ 9.59 µg/mL), the MIC [7] was no less than 100 µM and the MIC (Pseudomonas aeruginosa) was greater than 100 µM. For the same compound, the MIC (Bacillus subtilis) was greater than 100 µM, the logD [8] was 2.7 and the MIC [9] was no less than 100 µM. For the same compound, the MIC (Klebsiella pneumoniae) was greater than 100 µM, the pIC50 [10] was 6.01 and the MIC (Escherichia coli) was greater than 100 µM. The pIC50 [3] was 5.09.
Compound CC(C)[C@H]1CO[C@]23CCN(Cc4ccc(Cl)cc4)C[C@H]2CCC(=O)N13 has an MIC98 [11] of 0.25 µM (≈ 0.0907 µg/mL), a pIC50 [10] of 7.02 and a pIC50 [12] of 7.55.
For CC[C@H]1CO[C@]23CCN(Cc4ccccc4)C[C@H]2CCC(=O)N13, the MIC98 [11] was 18.8 µM (≈ 5.91 µg/mL).
